Source: ChEMBL document CHEMBL1138950, “Benzimidazole derivatives bearing substituted biphenyls as hepatitis C virus NS5B RNA-dependent RNA polymerase inhibitors: structure-activity relationship studies and identification of a potent and highly selective inhibitor JTK-109” (J Med Chem, 2006)

Columns and labels:
Huh-5-2 = experiment: Viability of Huh5-2 cells by MTT assay; type: functional; details: Homo sapiens
[1] = Inhibition of mammalian DNA dependent RNA polymerase
[2] = biological target: RNA-directed RNA polymerase (Hepacivirus hominis, UniProt O39930); experiment: Inhibition of HCV 2b NS5B RNA dependent RNA polymerase; parameters: species or system Hepatitis C virus subtype 2b
RNA-directed RNA polymerase, sequence (O39930 whole entry): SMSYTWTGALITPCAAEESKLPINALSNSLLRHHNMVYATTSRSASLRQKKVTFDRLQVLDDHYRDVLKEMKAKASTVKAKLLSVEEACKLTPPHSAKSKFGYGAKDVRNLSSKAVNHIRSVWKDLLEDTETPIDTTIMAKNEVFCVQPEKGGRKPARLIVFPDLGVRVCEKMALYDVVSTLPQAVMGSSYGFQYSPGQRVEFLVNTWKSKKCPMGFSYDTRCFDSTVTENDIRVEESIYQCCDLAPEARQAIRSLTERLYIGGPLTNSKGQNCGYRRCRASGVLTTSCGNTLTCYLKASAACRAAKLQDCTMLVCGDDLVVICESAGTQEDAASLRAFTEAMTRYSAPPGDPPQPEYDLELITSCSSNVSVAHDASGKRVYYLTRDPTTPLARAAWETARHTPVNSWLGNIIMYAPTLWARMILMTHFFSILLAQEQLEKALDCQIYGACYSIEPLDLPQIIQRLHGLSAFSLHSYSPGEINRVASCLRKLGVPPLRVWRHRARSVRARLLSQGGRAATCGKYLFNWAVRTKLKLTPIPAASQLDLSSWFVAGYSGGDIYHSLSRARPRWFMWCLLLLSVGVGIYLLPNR
How it was run: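 IC50 from the mean of four independent experiments; standard deviations within 30% of the mean.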

[3] = biological target: T1, DNA polymerase alpha catalytic subunit (Homo sapiens, UniProt P09884); experiment: Inhibition of DNA polymerase alpha
T1 sequence (P09884 whole entry): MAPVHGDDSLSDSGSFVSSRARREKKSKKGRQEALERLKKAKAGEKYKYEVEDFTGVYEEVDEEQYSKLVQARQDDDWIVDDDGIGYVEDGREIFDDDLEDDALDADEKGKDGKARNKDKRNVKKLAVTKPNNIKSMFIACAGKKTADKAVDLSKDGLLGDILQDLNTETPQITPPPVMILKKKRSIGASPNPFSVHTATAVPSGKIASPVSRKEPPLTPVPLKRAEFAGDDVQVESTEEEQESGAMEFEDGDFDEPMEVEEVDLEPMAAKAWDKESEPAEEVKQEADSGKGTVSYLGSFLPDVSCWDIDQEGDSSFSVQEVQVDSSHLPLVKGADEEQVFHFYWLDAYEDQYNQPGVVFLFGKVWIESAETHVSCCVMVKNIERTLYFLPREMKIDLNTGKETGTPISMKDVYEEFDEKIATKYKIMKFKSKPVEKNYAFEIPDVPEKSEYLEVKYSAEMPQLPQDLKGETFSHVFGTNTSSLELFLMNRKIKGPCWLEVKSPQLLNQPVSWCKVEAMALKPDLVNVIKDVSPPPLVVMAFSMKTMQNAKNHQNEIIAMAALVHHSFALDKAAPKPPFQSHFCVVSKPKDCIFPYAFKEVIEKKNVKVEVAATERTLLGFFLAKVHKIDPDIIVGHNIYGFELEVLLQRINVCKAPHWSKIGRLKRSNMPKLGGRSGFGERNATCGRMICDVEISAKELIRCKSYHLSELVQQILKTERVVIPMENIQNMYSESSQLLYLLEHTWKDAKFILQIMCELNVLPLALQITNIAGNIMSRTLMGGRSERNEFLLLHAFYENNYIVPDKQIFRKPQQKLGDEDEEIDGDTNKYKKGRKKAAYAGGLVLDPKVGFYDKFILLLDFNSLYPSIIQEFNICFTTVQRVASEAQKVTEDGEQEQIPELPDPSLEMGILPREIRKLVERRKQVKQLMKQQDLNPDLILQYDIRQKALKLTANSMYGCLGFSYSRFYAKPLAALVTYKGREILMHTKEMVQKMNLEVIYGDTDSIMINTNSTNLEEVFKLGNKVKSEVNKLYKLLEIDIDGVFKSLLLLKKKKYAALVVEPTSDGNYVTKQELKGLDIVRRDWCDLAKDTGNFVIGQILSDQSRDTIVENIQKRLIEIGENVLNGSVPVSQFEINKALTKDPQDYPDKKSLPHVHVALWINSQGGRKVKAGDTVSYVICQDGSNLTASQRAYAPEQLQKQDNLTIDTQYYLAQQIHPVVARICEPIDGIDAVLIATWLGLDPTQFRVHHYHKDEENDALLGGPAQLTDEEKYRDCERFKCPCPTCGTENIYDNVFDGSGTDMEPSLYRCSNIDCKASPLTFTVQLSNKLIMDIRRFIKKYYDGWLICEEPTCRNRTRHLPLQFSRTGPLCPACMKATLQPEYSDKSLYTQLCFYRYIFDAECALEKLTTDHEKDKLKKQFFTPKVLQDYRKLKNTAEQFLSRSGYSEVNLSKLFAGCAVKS

[4] = Half life in rat at 10 mg/kg; type: ADME, organism-based; parameters: dose 10 mg/kg; details: in vivo
[5] = Plasma concentration in rat at 30 mg/kg, po after 1 hr; type: ADME, organism-based; parameters: dose 30 mg/kg, route oral
How it was run: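 Rats dosed orally at 30 mg/kg; plasma sampled at 1 and 2 h; n = 2 or 3.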

Rattus norvegicus = experiment: Toxicity in rat up to 300 mg/kg/day after 4 weeks; type: organism-based; details: in vivo, 672 h
Cytochrome P450 3A4 [6] = biological target: T2, Cytochrome P450 3A4 (Homo sapiens, UniProt P08684); experiment: Induction of CYP450 3A4; type: ADME
T2 sequence (P08684 whole entry): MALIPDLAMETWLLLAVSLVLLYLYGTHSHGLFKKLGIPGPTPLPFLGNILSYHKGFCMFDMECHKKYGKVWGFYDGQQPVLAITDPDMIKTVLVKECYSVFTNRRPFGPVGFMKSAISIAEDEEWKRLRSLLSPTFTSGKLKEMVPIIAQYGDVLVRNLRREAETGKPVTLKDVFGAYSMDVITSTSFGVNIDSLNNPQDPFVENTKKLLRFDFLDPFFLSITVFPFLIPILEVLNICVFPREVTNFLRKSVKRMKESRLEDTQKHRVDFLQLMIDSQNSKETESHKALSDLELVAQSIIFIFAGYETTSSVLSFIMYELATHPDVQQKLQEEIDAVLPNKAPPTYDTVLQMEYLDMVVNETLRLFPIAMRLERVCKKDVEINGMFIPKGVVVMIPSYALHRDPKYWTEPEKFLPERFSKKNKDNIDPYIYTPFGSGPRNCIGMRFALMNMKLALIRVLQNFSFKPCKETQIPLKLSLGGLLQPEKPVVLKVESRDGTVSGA

Cytochrome P450 3A4 [7] = biological target: T2, Cytochrome P450 3A4; experiment: Inhibition of CYP450 3A4; type: ADME

O=C(O)c1ccc2c(c1)nc(-c1ccc(OCc3cc(N4CCCC4=O)ccc3-c3ccc(Cl)cc3)cc1F)n2C1CCCCC1
CC50 (Huh-5-2): 25 µM
IC50 [1]: > 10 µM
IC50 [2]: 2 µM
IC50 [3]: > 10 µM
half-life [4]: 2.1 h
concentration at 1 h [5]: 4 µM
Activity (Rattus norvegicus): Non-toxic
Activity (Cytochrome P450 3A4 [6]): Not Active
Inhibition (Cytochrome P450 3A4 [7]): Not Active
